# Source: PubChem BioAssay
# Pemphigus Ab inh – blocks pemphigus antibody binding to human desmoglein-3 | P32926 | DSG3-coupled beads, scFv-anti-DSG3-GFP binding, flow cytometry; hits give low values | binding (percent of control), % at 10 µM | hit rate 0.48% among 310,000;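 active = binding more than 3 SD below its plate's average and above zero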;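 also: hits lower antibody fragment binding to DSG3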
# Avidin bead fluor – avidin bead compound fluorescence profile. Avidin beads, compound fluorescence 488/530 nm, flow cytometry; hits give high values. hit rate 0.38% among 220,000. fluorescence (KMESF) at 10 µM; in the data active = fluorescence above about 47
# Arrestin-AP2 inh – inhibitors of human beta-arrestin and AP2 interaction; FITC-arrestin peptide / GST-AP2 beads, flow cytometry; AP2 beta2 appendage carries R879A mutation; inhibition, % at 10 µM; hit rate 0.31% among 340,000; AID 504490;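 active = inhibition above a set limit, near 3 SD of compounds lacking own fluorescence, cut at about 54% in these data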;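 also: plate controls were DMSO wells for no effect and 5 µM unlabelled arrestin peptide for full effect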
#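 System: GST-tagged AP2 beta2-adaptin appendage (R879A) on 4 µm glutathione beads / Reagent: FITC-arrestin peptide, 50 nM / Detection: HyperCyt-sampled flow cytometry, FL1 channel, ex 488/em 535 nm / Timing: 12 min plus 1 h, RT / Buffer or medium: PBS plus Tween 20 (0.05%) and BSA (0.1%)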
# GSH fluor – compound fluoresces at 488/530 nm on GSH beads | GSH beads flow cytometry, compound fluorescence 488/530 nm; hits give high values | fluorescence (KMESF) at 10 µM | hit rate 0.25% among 190,000 | AID 1776; in the data active = fluorescence above about 89;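 also: glutathione beads carrying GST-tagged Bcl family fusion proteins plus one bare bead set; values are compound well signal with DMSO vehicle wells as background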
# Numbers without * were called inactive; . = no result shown. In the library only some 1.1% were active in any assay of this set; here they are far more common.
SMILES,Pemphigus Ab inh,Avidin bead fluor,Arrestin-AP2 inh,GSH fluor
COc1ccc(/C=N/Nc2nn3cnnc3c3ccccc23)cc1,.,3,-4,.
COc1ccccc1N(CC(=O)NCc1ccco1)S(=O)(=O)c1ccc(C)cc1,-60*,.,-5,.
COCCN(CC(=O)Nc1cccc(C)c1)S(=O)(=O)c1ccc(S(=O)(=O)N2CCCC2)cc1,-25*,7,-1,19
CC(=O)Nc1ccc(C(=O)OCC(=O)c2ccc(S(=O)(=O)N3CCCCC3)cc2)cc1,29*,.,6,.
Cc1cnc(NC(=O)CSc2nnc(-c3cccs3)n2C)s1,90,7,12,269*
O=C(Nc1nnc(C23CC4CC(CC(C4)C2)C3)s1)c1ccco1,71*,5,-2,36
CC1(C)CN(c2ccsc2C(=O)O)C1=O,56*,11,3,16
CN(CCO)S(=O)(=O)c1ccc2c(c1)C(=NNC(N)=O)c1cc(S(=O)(=O)N(C)CCO)ccc1-2,-5.9*,2,-18,.
Nc1nc2ccc(Br)cc2s1,101,.,.,.
CCOC(=O)C(=O)Cc1cccnn1,47*,.,52,.
O=C(COC(=O)c1ccccn1)c1ccc(Br)cc1,94,30,-12,21
CCc1cccc(C)c1NC(=O)C1CCCO1 (stereo not given),106,5,-9,251*
Cc1ccc(S(=O)(=O)N2C[C@H]3[C@H]4C(=O)N(c5ccccc5)C(=O)[C@H]4C[C@H](OC(=O)Nc4c(C)noc4C)[C@@]3(O)C2)cc1,104,.,.,.
COc1ccc(CCNC(=O)CCn2c(=O)c3cccn3c3cccnc32)cc1OC,103,.,-10,.
CC1CCN(S(=O)(=O)c2ccc(N=NC3=C(O)CC(C)(C)CC3=O)cc2)CC1,7.6*,1,18,13
N#Cc1c2ncn(CC(=O)c3ccc(Br)cc3)c(=O)c2c2n1CCC2,30*,6,7,65
O=C(N/N=C/c1ccc2ncccc2c1)c1cc(-c2cccs2)nc2ccccc12,70*,6,-5,.
CNC(=O)c1cc(S(=O)(=O)N2CC(C)OC(C)C2)ccc1N1CCOCC1 (stereo not given),114,.,-7,.
Nc1c(S(=O)(=O)c2ccccc2)c2nc3ccccc3nc2n1/N=C/c1cccc(O)c1,91,12,4,11
O=C(CCc1nc2sc3c(c2c(=O)[nH]1)CCCC3)NCCc1ccc(Cl)cc1,101,.,.,.
COc1cccc(C(N)=O)c1OC(=O)Cc1ccccc1F,93,.,-2,.
CN(CCO)C(=O)C(c1ccccc1)c1ccccc1,119,6,6,.
CC1(C)NC(=S)NC1=S,95,.,36,.
Cc1noc(C)c1NC(=O)N(C)C[C@H]1Oc2ccc(NC(=O)NC(C)C)cc2C(=O)N([C@H](C)CO)C[C@@H]1C,103,.,6,.
CCON1C(=O)C2(CCCCC2)C(=O)C12C=CCCC2 (stereo not given),95,.,0,.
SMILES,Pemphigus Ab inh,Avidin bead fluor,Arrestin-AP2 inh,GSH fluor
COc1ccccc1OCc1ccc(C(=O)Nc2cc(OC)c(OC)c(OC)c2)o1,117,.,-8,.
CNS(=O)(=O)c1cccc(C(=O)NCC2(N3CCCCC3)CCCCC2)c1,100,.,-26,.
Cc1ccc(NC(=O)COc2ccc(/C=N/NC(=O)CSCc3ccccc3)cc2)cc1,81*,16,-4,23
Cc1ccc(CC23CN4CCN(CC(C4)C2O)C3)c(C)c1 (stereo not given),107,69*,-4,22
O=c1oc(-c2ccccc2NS(=O)(=O)c2ccc3ccccc3c2)nc2ccccc12,120,17,10,10
COc1ccccc1/C=C/C(=O)OC(C)CN1CCCCC1 (stereo not given),89*,.,28,.
CCc1nc2c(sc3nc4c(cc32)COC(C)(C)C4)c(=O)n1Cc1ccccc1,105,8,30,20
C=CCOc1cccc(/C=N/NC(=O)CN(c2cc(Cl)ccc2OC)S(=O)(=O)c2ccc(C)c([N+](=O)[O-])c2)c1,95,34,4,196*
Cn1cc(/C=N/NC(=O)c2cccc([N+](=O)[O-])c2)c2ccccc21,25*,12,-13,19
CSc1ccc(C2C(C#N)=C(N)Oc3c2ccc(=O)c2c(C)oc(C)c32)cc1 (stereo not given),99,93*,-6,159*
CCOc1ccc(OCc2ccc(C(=O)OCc3ccccn3)o2)cc1,40*,38,-8,25
N#Cc1ccc(/C=N/N=C(N)N)cc1,91,112*,-3,35
CCOC(=O)CN1C(=O)S/C(=C\c2ccc(-c3ccc(C(=O)O)c(Cl)c3)o2)C1=O,107,.,30,.
CC(C(=O)Nc1ccc2c(c1)OCCO2)c1ccc([N+](=O)[O-])cc1 (stereo not given),110,16,-1,10
Cc1ccc(C)c(OCC(=O)N/N=C/c2c(C)nn(-c3ccccc3)c2Cl)c1,.,56*,.,14
CCOc1ccc(S(=O)(=O)N2CCCCC2)cc1NC(=O)c1ccccc1,102,.,-5,.
C=CC[C@@H](CC(=O)N(CCO)Cc1ccccc1)C(=O)NC[C@H](OC(=O)[C@@H](CC=C)Cc1ccc(F)cc1)c1ccccc1,99,.,.,.
COc1cccc(NC(=O)c2cccnn2)c1,107,.,6,.
O=S(=O)(O)c1ccc(O)c2cc(Nc3ccccc3)ccc12,38*,.,2,.
O=C1C=CC(=O)N1c1ccc(OC(F)F)cc1,62*,3,-2,14
CCC(=O)N(CC)c1nc(-c2ccc(OC)cc2)cs1,73*,22,-1,11
CCOc1cc(N2CCOCC2)c(OCC)cc1NC(=O)COC(=O)[C@@H]1CCCN1S(=O)(=O)c1ccccc1F,100,10,0,12
O=C(Cc1ccccc1[N+](=O)[O-])NCc1ccc(Cl)cc1,111,119*,-5,20
C1=CC2(C=C1)OC21CCC2(C=CC3(C2)OC3C2CCCCC2)CC1 (stereo not given),100,.,.,.
C=CCn1c(O)c(N=NC(=S)Nc2ccccc2F)c2ccccc21,3.1*,10,16,18
SMILES,Pemphigus Ab inh,Avidin bead fluor,Arrestin-AP2 inh,GSH fluor
COc1cccc(NC(=O)CCC(=O)Nc2cc(OC)c(NC(=O)c3cccs3)cc2OC)c1,104,.,-6,.
COc1ccc(C(=O)Nc2ccc(NC(=O)C3CC3)cn2)cc1,105,.,-52,.
CC(=O)Nc1cccc(NC(=O)/C=C/c2ccc(S(=O)(=O)N3CCOCC3)cc2)c1,98,.,0,.
O=C1c2ccccc2C(=O)N1CCn1ccnc1,106,.,1,.
COCCn1ccc2c(OCC(=O)NCCc3ccccc3)cccc2c1=O,104,.,2,.
C=CCSc1nc(N)c(C#N)c(-c2ccccc2)c1C#N,81*,9,-2,40
O=[N+]([O-])c1ccccc1C=CC=NN=Cc1ccccc1O,-3.9*,.,8,.
O=C(Nc1cccnc1)c1c(O)c2cccc3c2n(c1=O)CC3,97,9,15,231*
O=C(O)c1ccc(-c2ccc(/C=C3\NC(=O)N(Cc4ccc(Cl)cc4)C3=O)o2)cc1Cl,80*,9,-1,18
